Here are results for eight compounds from ChEMBL document CHEMBL1129264, “Mercaptoacyl dipeptides as orally active dual inhibitors of angiotensin-converting enzyme and neutral endopeptidase” (1996).

One may read the inhibition as how much of the control response was suppressed. High values mean a strong effect, low ones a weak effect.

Holding throughout (type): organism-based
For test [1], the target named is T1, Angiotensin-converting enzyme (Rattus norvegicus) (UniProt P47820).
T1 sequence (whole entry): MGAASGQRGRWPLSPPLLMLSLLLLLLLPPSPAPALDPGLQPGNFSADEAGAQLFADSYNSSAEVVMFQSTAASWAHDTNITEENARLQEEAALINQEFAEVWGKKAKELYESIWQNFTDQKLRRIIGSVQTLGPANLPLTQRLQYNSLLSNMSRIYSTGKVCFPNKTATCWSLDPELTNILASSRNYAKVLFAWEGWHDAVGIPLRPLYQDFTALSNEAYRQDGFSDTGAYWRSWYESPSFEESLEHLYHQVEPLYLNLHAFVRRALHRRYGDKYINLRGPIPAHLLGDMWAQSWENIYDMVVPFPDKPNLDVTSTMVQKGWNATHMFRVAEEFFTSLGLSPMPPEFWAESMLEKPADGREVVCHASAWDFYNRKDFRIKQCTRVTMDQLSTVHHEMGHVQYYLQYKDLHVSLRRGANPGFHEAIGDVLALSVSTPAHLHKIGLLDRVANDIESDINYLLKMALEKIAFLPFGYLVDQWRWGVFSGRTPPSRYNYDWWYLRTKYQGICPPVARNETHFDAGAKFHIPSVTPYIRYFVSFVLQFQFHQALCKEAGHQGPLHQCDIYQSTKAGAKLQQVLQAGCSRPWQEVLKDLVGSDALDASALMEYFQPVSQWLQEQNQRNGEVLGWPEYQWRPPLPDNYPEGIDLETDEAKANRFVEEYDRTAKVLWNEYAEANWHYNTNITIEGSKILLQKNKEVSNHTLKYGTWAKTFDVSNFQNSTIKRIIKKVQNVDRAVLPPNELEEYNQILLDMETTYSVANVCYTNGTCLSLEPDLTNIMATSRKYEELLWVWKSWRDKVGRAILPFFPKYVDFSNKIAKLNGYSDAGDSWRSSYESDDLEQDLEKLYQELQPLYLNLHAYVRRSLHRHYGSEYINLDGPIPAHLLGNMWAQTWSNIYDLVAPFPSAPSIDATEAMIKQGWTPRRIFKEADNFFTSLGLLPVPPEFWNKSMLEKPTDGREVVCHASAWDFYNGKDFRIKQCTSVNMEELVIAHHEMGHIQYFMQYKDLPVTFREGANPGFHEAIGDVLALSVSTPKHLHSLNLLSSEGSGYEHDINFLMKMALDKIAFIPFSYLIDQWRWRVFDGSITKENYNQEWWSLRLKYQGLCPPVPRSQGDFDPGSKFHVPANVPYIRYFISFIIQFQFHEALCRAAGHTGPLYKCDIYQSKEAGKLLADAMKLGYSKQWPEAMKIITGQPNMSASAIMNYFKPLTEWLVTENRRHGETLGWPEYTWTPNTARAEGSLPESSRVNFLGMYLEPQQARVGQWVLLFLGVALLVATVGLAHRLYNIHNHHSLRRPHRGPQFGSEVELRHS
The experiment in a line: Compound was tested for plasma inhibition of Angiotensin I converting enzyme activity in the conscious rat. Expressed as Inhibition of AI pressor response at 1 hr at a dose of 10 mg/kg po. Further details: dose 10 mg/kg. In a few lines: (§1)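 Male conscious normotensive Sprague-Dawley rats (275-390 g), given femoral arterial and venous catheters under methohexital sodium (75 mg/kg ip) anesthesia. Next day, pressor responses to three angiotensin-I challenges (300 ng/kg iv) recorded by direct arterial pressure. Compound then dosed orally, and AI challenge repeated at set times. Each post-dose response compared with the mean of the three baseline responses, giving % inhibition.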

The target of test [2] is T1, Angiotensin-converting enzyme (Rattus norvegicus). Briefly: Compound was tested for plasma inhibition of Angiotensin I converting enzyme activity in the conscious rat. Expressed as Inhibition of AI pressor response at 2 hr at a dose of 10 mg/kg po. Further details: dose 10 mg/kg. Summed up: as §1
For test [3] the target is unchanged. The experiment in a line: Compound was tested for plasma inhibition of Angiotensin I converting enzyme activity in the conscious rat. Expressed as Inhibition of AI pressor response at 4 hr at a dose of 10 mg/kg po. More on the design: dose 10 mg/kg. Summed up: as §1
Test [4] has the same target. Briefly: Compound was tested for plasma inhibition of Angiotensin I converting enzyme activity in the conscious rat. Expressed as Inhibition of AI pressor response at 6 hr at a dose of 10 mg/kg po. Further details: dose 10 mg/kg. In a few lines: (§2)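 Male conscious normotensive Sprague-Dawley rats (275-390 g), prepared under methohexital sodium (75 mg/kg ip) with femoral arterial and venous catheters. The next day, pressor responses to three angiotensin-I challenges (300 ng/kg iv) were recorded. Compound was then given orally and angiotensin-I challenges were repeated at set times. Percent inhibition is relative to the mean of the three baseline responses.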

Test [5] has the same target. The experiment in a line: Compound was tested for plasma inhibition of Angiotensin I converting enzyme activity in the conscious rat. Expressed as Inhibition of AI pressor response at 2 hr at a dose of 13.1 mg/kg po. Further details: dose 13.1 mg/kg. In a few lines:
as §1

Test [6] shares this target. Briefly: Compound was tested for plasma inhibition of Angiotensin I converting enzyme activity in the conscious rat. Expressed as Inhibition of AI pressor response at 4 hr at a dose of 13.1 mg/kg po. Further details: dose 13.1 mg/kg. Summed up:
as §2

For test [7] the target is unchanged. The experiment in a line: Compound was tested for plasma inhibition of Angiotensin I converting enzyme activity in the conscious rat. Expressed as Inhibition of AI pressor response at 1 hr at a dose of 13.1 mg/kg po. More on the design: dose 13.1 mg/kg. In a few lines:
as §1

Test [8] has the same target. Briefly: Compound was tested for plasma inhibition of Angiotensin I converting enzyme activity in the conscious rat. Expressed as Inhibition of AI pressor response at 6 hr at a dose of 13.1 mg/kg po. More on the design: dose 13.1 mg/kg. In a few lines:
as §2

Test [9] shares this target. The experiment in a line: Compound was tested for plasma inhibition of Angiotensin I converting enzyme activity in the conscious rat. Expressed as Inhibition of AI pressor response at 6 hr at a dose of 14.3 mg/kg po. More on the design: dose 14.3 mg/kg. In a few lines:
as §2

The target is the same in test [10]. The experiment in a line: Compound was tested for plasma inhibition of Angiotensin I converting enzyme activity in the conscious rat. Expressed as Inhibition of AI pressor response at 2 hr at a dose of 14.3 mg/kg po. Further details: dose 14.3 mg/kg. In a few lines: as §1
Test [11] has the same target. The experiment in a line: Compound was tested for plasma inhibition of Angiotensin I converting enzyme activity in the conscious rat. Expressed as Inhibition of AI pressor response at 1 hr at a dose of 14.3 mg/kg po. Further details: dose 14.3 mg/kg. In a few lines: as §1
For test [12] the target is unchanged. The experiment in a line: Compound was tested for plasma inhibition of Angiotensin I converting enzyme activity in the conscious rat. Expressed as Inhibition of AI pressor response at 4 hr at a dose of 14.3 mg/kg po. Further details: dose 14.3 mg/kg. Summed up: as §2
The target is the same in test [13]. The experiment in a line: Compound was tested for plasma inhibition of Angiotensin I converting enzyme activity in the conscious rat. Expressed as Inhibition of AI pressor response at 2 hr at a dose of 12.8 mg/kg po. More on the design: dose 12.8 mg/kg. In a few lines:
as §1

For test [14] the target is unchanged. The experiment in a line: Compound was tested for plasma inhibition of Angiotensin I converting enzyme activity in the conscious rat. Expressed as Inhibition of AI pressor response at 4 hr at a dose of 12.8 mg/kg po. More on the design: dose 12.8 mg/kg. In a few lines: as §1
The target is the same in test [15]. Briefly: Compound was tested for plasma inhibition of Angiotensin I converting enzyme activity in the conscious rat. Expressed as Inhibition of AI pressor response at 6 hr at a dose of 12.8 mg/kg po. More on the design: dose 12.8 mg/kg. In a few lines:
as §2

The target is the same in test [16]. The experiment in a line: Compound was tested for plasma inhibition of Angiotensin I converting enzyme activity in the conscious rat. Expressed as Inhibition of AI pressor response at 1 hr at a dose of 12.8 mg/kg po. Further details: dose 12.8 mg/kg. Summed up:
as §1

Turning to `COC(=O)[C@H](Cc1ccc(O)cc1)NC(=O)C1(NC(=O)[C@H](SC(C)=O)C(C)C)CCCC1`, the inhibition was determined as 76% in [1], 72% in [2], 25% in test [3] and 14% in [4].

In the case of `CCCCOC(=O)[C@H](Cc1ccc(O)cc1)NC(=O)C1(NC(=O)[C@H](SC(=O)C(C)C)C(C)C)CCCC1`, the inhibition came to 16% in test [5], 25% in [6] and 27% in test [7].

With `CCOC(=O)[C@H](CCc1ccccc1)N[C@H]1CCc2ccccc2N(CC(=O)O)C1=O`, the inhibition in test [1] was 100%; in [2], 77%; in test [3], 39%; in [4], 16%.

Turning to `CCOC(=O)[C@H](Cc1ccc(OC(=O)CC)cc1)NC(=O)C1(NC(=O)[C@H](SC(C)=O)C(C)C)CCCC1`, the inhibition was determined as 35% in test [5], 4% in test [8], 23% in test [6] and 50% in [7].

For `CCCCOC(=O)[C@H](Cc1ccc(O)cc1)NC(=O)C1(NC(=O)[C@H](SC(=O)CCC)C(C)C)CCCC1`, the inhibition in test [5] is 85%; in [8], 69%; in [6] it was 76%; in test [7], 82%.

As for `CCOC(=O)[C@H](Cc1ccc(OC(=O)c2ccccc2)cc1)NC(=O)C1(NC(=O)[C@H](SC(C)=O)C(C)C)CCCC1`, the inhibition in test [9] is 10%; in test [10], 30%; in test [11], 45%; in [12], 36%.

Take `CC(=O)S[C@@H](C(=O)NC1(C(=O)N[C@@H](Cc2ccc(O)cc2)C(=O)OCc2ccccc2)CCCC1)C(C)C`: the inhibition was 74% in [5], 28% in [8], 54% in [6] and 72% in [7].

Turning to `CCOC(=O)[C@H](Cc1ccc(OC(C)=O)cc1)NC(=O)C1(NC(=O)[C@H](SC(C)=O)C(C)C)CCCC1`, the inhibition came out at 52% in [13], 31% in test [14], 16% in test [15] and 64% in test [16].
